# From ChEMBL document CHEMBL2434944, “Novel acetamidothiazole derivatives: synthesis and in vitro anticancer evaluation” (Eur J Med Chem, 2013)
# Columns and labels:
# CAKI-1 = assay: Growth inhibition of human CAKI-1 cells assessed as cell growth at 10^-5 M after 48 hrs by sulforhodamine B assay relative to control; format: functional; conditions: CAKI-1, 48 h, read-out: Activity
# Summary of the method: (§1)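 NCI-60 single-dose screen at 10^-5 M. Cells grown in RPMI 1640 with 5% FBS and 2 mM L-glutamine, plated at 5,000–40,000 cells/well according to doubling time, and preincubated 24 h at 37°C, 5% CO2. Compound dissolved in DMSO and added. Exposure 48 h. Adherent cells fixed with cold TCA (10% final), suspension cells with 16% final TCA. Read-out is 0.4% SRB staining, dye solubilised in 10 mM Tris, absorbance at 515 nm. Percent growth is calculated against the time-zero plate and untreated control.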
# UACC-62 = assay: Growth inhibition of human UACC62 cells assessed as cell growth at 10^-5 M after 48 hrs by sulforhodamine B assay relative to control; format: functional; conditions: UACC-62, 48 h, read-out: Activity
# Summary of the method: (§2)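 NCI-60 single-dose screen, 10^-5 M final. Cells grown in RPMI 1640 with 5% FBS and 2 mM L-glutamine, seeded at 5,000–40,000 cells/well by doubling time. Preincubated 24 h at 37°C, 5% CO2. Compound in DMSO, diluted in medium with gentamicin, then 48 h exposure. Fixed with cold TCA, SRB stained, A515 read. Percent growth vs untreated control, time-zero plate corrected.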
# SK-MEL-28 = assay: Growth inhibition of human SK-MEL-28 cells assessed as cell growth at 10^-5 M after 48 hrs by sulforhodamine B assay relative to control; format: functional; conditions: SK-MEL-28, 48 h, read-out: Activity; summary of the method: as §1
# MDA-MB-435 = assay: Growth inhibition of human MDA-MB-435 cells assessed as cell growth at 10^-5 M after 48 hrs by sulforhodamine B assay relative to control; format: functional; conditions: MDA-MB-435, 48 h, read-out: Activity; summary of the method: as §1
# LOX IMVI = assay: Growth inhibition of human LOXIMVI cells assessed as cell growth at 10^-5 M after 48 hrs by sulforhodamine B assay relative to control; format: functional; conditions: read-out: Activity; summary of the method: as §1
# U-251 = assay: Growth inhibition of human U251 cells assessed as cell growth at 10^-5 M after 48 hrs by sulforhodamine B assay relative to control; format: functional; conditions: U-251, 48 h, read-out: Activity; summary of the method: as §2
# SNB-19 = assay: Growth inhibition of human SNB19 cells assessed as cell growth at 10^-5 M after 48 hrs by sulforhodamine B assay relative to control; format: functional; conditions: SNB-19, 48 h, read-out: Activity; summary of the method: as §1
# SW-620 = assay: Growth inhibition of human SW620 cells assessed as cell growth at 10^-5 M after 48 hrs by sulforhodamine B assay relative to control; format: functional; conditions: SW-620, 48 h, read-out: Activity; summary of the method: as §2
# KM12 = assay: Growth inhibition of human KM12 cells assessed as cell growth at 10^-5 M after 48 hrs by sulforhodamine B assay relative to control; format: functional; conditions: KM12, 48 h, read-out: Activity; summary of the method: as §1
# HCT-116 = assay: Growth inhibition of human HCT116 cells assessed as cell growth at 10^-5 M after 48 hrs by sulforhodamine B assay relative to control; format: functional; conditions: HCT-116, 48 h, read-out: Activity; summary of the method: as §1
# COLO 205 = assay: Growth inhibition of human COLO205 cells assessed as cell growth at 10^-5 M after 48 hrs by sulforhodamine B assay relative to control; format: functional; conditions: COLO 205, 48 h, read-out: Activity; summary of the method: as §1
# NCI-H460 = assay: Growth inhibition of human NCI-H460 cells assessed as cell growth at 10^-5 M after 48 hrs by sulforhodamine B assay relative to control; format: functional; conditions: NCI-H460, 48 h, read-out: Activity; summary of the method: as §1
# HOP-92 = assay: Growth inhibition of human HOP92 cells assessed as cell growth at 10^-5 M after 48 hrs by sulforhodamine B assay relative to control; format: functional; conditions: HOP-92, 48 h, read-out: Activity; summary of the method: as §1
# [1] = target: T1, Leukotriene A-4 hydrolase (Homo sapiens, UniProt P09960); assay: Inhibition of human leukotriene A-4 hydrolase
# T1 sequence (P09960 whole entry): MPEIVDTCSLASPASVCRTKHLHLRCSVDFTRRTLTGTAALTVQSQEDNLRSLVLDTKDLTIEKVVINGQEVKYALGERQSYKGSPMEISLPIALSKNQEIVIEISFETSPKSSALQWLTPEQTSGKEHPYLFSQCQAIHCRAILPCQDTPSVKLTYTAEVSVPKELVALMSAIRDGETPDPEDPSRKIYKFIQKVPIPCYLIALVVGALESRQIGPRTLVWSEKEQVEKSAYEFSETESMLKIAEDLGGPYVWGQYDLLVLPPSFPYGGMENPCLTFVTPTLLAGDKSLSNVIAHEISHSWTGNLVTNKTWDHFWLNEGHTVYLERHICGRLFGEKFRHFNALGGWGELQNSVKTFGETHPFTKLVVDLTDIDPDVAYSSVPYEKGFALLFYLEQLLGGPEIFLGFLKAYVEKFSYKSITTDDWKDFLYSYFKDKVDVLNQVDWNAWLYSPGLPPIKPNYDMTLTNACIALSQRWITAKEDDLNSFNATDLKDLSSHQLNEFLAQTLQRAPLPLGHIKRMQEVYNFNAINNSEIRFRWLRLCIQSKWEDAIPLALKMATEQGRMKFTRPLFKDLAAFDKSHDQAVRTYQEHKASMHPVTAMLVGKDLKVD
# [2] = target: Proto-oncogene tyrosine-protein kinase Src (Homo sapiens, UniProt P12931); assay: Inhibition of human SRC
# Sequence of Proto-oncogene tyrosine-protein kinase Src (P12931 2-536 limits assumed): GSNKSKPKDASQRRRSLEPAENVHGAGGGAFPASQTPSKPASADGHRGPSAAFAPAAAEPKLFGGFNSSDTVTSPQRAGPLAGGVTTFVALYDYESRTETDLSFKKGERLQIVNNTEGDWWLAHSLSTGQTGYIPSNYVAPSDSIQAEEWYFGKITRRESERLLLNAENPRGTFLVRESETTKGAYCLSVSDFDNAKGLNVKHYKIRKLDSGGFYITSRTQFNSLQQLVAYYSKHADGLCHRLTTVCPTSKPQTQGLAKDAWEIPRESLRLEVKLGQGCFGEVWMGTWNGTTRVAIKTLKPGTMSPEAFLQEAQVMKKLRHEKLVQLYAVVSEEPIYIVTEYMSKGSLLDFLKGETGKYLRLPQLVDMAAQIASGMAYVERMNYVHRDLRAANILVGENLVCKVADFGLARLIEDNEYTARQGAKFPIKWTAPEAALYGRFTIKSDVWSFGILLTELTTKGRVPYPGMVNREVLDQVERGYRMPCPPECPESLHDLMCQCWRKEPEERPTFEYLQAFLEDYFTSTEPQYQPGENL
# MDA-MB-468 = assay: Growth inhibition of human MDA-MB-468 cells assessed as cell growth at 10^-5 M after 48 hrs by sulforhodamine B assay relative to control; format: functional; conditions: MDA-MB-468, 48 h, read-out: Activity; summary of the method: as §1
# [3] = Growth inhibition of human Hs 578T cells assessed as cell growth at 10^-5 M after 48 hrs by sulforhodamine B assay relative to control; format: functional; conditions: read-out: Activity; summary of the method: as §1
# MDA-MB-231 = assay: Growth inhibition of human MDA-MB-231 cells assessed as cell growth at 10^-5 M after 48 hrs by sulforhodamine B assay relative to control; format: functional; conditions: MDA-MB-231, 48 h, read-out: Activity; summary of the method: as §1
# DU-145 = assay: Growth inhibition of human DU145 cells assessed as cell growth at 10^-5 M after 48 hrs by sulforhodamine B assay relative to control; format: functional; conditions: DU-145, 48 h, read-out: Activity; summary of the method: as §1
# PC-3 = assay: Growth inhibition of human PC3 cells assessed as cell growth at 10^-5 M after 48 hrs by sulforhodamine B assay relative to control; format: functional; conditions: PC-3, 48 h, read-out: Activity; summary of the method: as §1
# UO-31 = assay: Growth inhibition of human UO31 cells assessed as cell growth at 10^-5 M after 48 hrs by sulforhodamine B assay relative to control; format: functional; conditions: UO-31, 48 h, read-out: Activity; summary of the method: as §2
# TK-10 = assay: Growth inhibition of human TK10 cells assessed as cell growth at 10^-5 M after 48 hrs by sulforhodamine B assay relative to control; format: functional; conditions: TK-10, 48 h, read-out: Activity; summary of the method: as §2
# RXF 393 = assay: Growth inhibition of human RXF393 cells assessed as cell growth at 10^-5 M after 48 hrs by sulforhodamine B assay relative to control; format: functional; conditions: RXF 393, 48 h, read-out: Activity; summary of the method: as §1
SMILES,growth at 10 µM (CAKI-1) [%],growth at 10 µM (UACC-62) [%],growth at 10 µM (SK-MEL-28) [%],growth at 10 µM (MDA-MB-435) [%],growth at 10 µM (LOX IMVI) [%],growth at 10 µM (U-251) [%],growth at 10 µM (SNB-19) [%],growth at 10 µM (SW-620) [%],growth at 10 µM (KM12) [%],growth at 10 µM (HCT-116) [%],growth at 10 µM (COLO 205) [%],growth at 10 µM (NCI-H460) [%],growth at 10 µM (HOP-92) [%],Ki [1] [µM],Ki [2] [µM],growth at 10 µM (MDA-MB-468) [%],growth at 10 µM [3] [%],growth at 10 µM (MDA-MB-231) [%],growth at 10 µM (DU-145) [%],growth at 10 µM (PC-3) [%],also measured
Cc1ccc(-c2csc(=N)n2CC(=O)N2CCN(C)CC2)cc1,78,72.6,97.5,83.4,89.1,83.9,99.8,98.4,104,104,106,102,62.8,0.369,4.73,98.6,101,83.4,109,68.4,growth at 10 µM (UO-31): 83.1%; growth at 10 µM (TK-10): 129%; growth at 10 µM (RXF 393): 93.1%
CC(=O)N1CCN(C(=O)Cn2c(-c3ccccc3)csc2=N)CC1,76.8,89.6,101,105,94.3,96.9,103,109,102,96.1,99.8,110,75,2.59,34.3,94.6,110,95.4,112,83.5,growth at 10 µM (UO-31): 60.4%; growth at 10 µM (TK-10): 138%; growth at 10 µM (RXF 393): 86.3%
CN1CCN(C(=O)Cn2c(-c3ccc(Cl)cc3)csc2=N)CC1,85.9,90.2,107,92.2,96.8,91.2,92.7,102,98.7,94.4,101,101,77.6,0.172,3.23,96.8,106,103,99,83.3,growth at 10 µM (UO-31): 89.2%; growth at 10 µM (TK-10): 85.7%; growth at 10 µM (RXF 393): 108%
Cc1ccc(-c2csc(=N)n2CC(=O)N2CCOCC2)cc1,89.2,98.1,108,87.2,92.8,91.8,106,114,110,101,113,108,68.3,3.56,13.3,106,118,98.4,108,78.9,growth at 10 µM (UO-31): 95.3%; growth at 10 µM (TK-10): 126%; growth at 10 µM (RXF 393): 94.5%
CN1CCN(C(=O)Cn2c(-c3ccccc3)csc2=N)CC1,70.4,85.9,100,104,87.3,88.2,93.7,96.1,102,91.6,103,99.1,73.8,0.629,7.91,97.6,88.2,78.8,104,82.1,growth at 10 µM (UO-31): 78.8%; growth at 10 µM (TK-10): 140%; growth at 10 µM (RXF 393): 97.3%
